Most compounds without a hit are left out; they make up all but 2.3% or so of the library.
TRPC4 agonist – activators of mouse TRPC4 channel, primary screen, Fluo4 calcium, HEK293 TRPC4beta/mu-opioid cells; Short transient receptor potential channel 4 (Mus musculus), Q9QUQ5; Fluo4 calcium fluorescence; stronger effect = higher value; B-score at 10 µM; 310,000 compounds, 0.49% hits;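 active means B-score above 5 SD of library B-scores, and initial fluorescence ratio not above library mean plus 5 SD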;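 further: positive B-score marks a calcium rise read as TRPC4 activation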
Target sequence (Q9QUQ5 whole entry, looked up): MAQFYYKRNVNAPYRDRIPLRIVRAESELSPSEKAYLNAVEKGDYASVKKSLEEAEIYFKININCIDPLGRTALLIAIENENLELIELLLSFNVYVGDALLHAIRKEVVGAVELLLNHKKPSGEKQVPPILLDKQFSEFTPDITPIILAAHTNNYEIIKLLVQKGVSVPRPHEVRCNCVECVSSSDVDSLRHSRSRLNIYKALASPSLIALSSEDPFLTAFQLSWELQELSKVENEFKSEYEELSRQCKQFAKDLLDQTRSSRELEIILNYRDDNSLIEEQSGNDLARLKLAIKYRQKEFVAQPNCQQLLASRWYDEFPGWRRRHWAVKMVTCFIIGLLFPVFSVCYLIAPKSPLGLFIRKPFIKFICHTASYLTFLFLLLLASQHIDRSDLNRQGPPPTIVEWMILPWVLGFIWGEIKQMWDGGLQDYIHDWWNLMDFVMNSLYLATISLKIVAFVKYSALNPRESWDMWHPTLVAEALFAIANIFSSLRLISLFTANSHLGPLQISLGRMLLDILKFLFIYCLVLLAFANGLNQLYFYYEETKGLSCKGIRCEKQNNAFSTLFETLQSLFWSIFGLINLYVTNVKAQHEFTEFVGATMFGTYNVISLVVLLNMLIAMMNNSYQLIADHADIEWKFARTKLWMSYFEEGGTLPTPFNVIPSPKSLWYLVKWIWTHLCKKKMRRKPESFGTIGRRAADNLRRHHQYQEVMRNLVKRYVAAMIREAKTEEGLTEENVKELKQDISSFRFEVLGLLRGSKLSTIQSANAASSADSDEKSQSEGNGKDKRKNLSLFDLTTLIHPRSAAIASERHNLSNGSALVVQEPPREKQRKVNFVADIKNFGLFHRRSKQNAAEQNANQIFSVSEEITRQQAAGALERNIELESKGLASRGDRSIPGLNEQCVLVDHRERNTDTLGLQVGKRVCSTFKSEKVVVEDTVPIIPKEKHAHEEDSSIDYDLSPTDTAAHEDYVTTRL
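Material: HEK293 stable line with TRPC4beta plus mu-opioid receptor; technique: Fluo4 calcium-sensitive dye fluorescence, kinetic, 1 Hz baseline; timing: Fluo4 dye loading 45 min at room temperature, 110 s recording; controls: assay buffer as low control, maximal DAMGO as high control; read-out: integrated baseline-normalised fluorescence ratio, converted to per-well B score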
TRPC6 activator – mouse TRPC6 channel activators, primary screen, cell-based, HEK293, membrane potential dye | Short transient receptor potential channel 6 (Mus musculus), Q61143 | HEK293-TRPC6 membrane potential dye fluorescence; stronger effect = higher value | B-score at 10 µM | 310,000 compounds, 0.13% hits;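 active means B-score of the integrated fluorescence ratio above library mean plus 3 SD, and starting fluorescence ratio within library mean plus 5 SD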;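 further: higher score means more depolarization so channel activation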
FID counter – compounds displacing fluorescent DNA intercalator, primary screen, artefact control for HCV NS3 helicase inhibitor project, biochemical, FID fluorescence | DNA fluorescent intercalator displacement | inhibition, % at 7.9 µM | 290,000 compounds, 0.17% hits; in the data active means inhibition above about 37%;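 further: 0% = vehicle and 100% = reference compound; higher means more ethidium bromide displaced from hairpin DNA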
TRPC4 inh – inhibitors of mouse TRPC4 channel, primary screen, Fluo4 calcium, HEK293 TRPC4beta/mu-opioid cells; 300,000 compounds, 0.39% hits; DAMGO-evoked Fluo4 calcium flux; stronger effect = lower value; AID 2247, 2010; Short transient receptor potential channel 4 (Mus musculus), Q9QUQ5; B-score at 10 µM;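 active means B-score over 3 SD under the library average, no early fluorescence shift, positive overall ratio signal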
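test system = HEK293 cells with stable TRPC4beta plus mu-opioid receptor expression | detection = Fluo4 Ca2+ flux fluorescence | read-out = integrated fluorescence ratio relative to baseline, converted to per-well B score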
TRPC6 inh – mouse TRPC6 channel inhibitors, primary screen, cell-based, HEK293, membrane potential dye; Short transient receptor potential channel 6 (Mus musculus), Q61143; ACh-evoked depolarization; stronger effect = lower value; B-score at 10 µM; 310,000 compounds, 1.1% hits; AID 2553, 2010;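 active means B-score under library mean minus 3 SD, initial fluorescence not abnormally high, positive integrated signal ratio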;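 further: B-score derived from integrated fluorescence ratio over the kinetic read; more negative B-score means stronger inhibition of depolarization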
TRPC4 PAM – positive allosteric modulators of TRPC4, primary screen, cell-based, mouse TRPC4beta, HEK293 mu-opioid, Fluo-4 calcium | Short transient receptor potential channel 4 (Mus musculus), Q9QUQ5 | DAMGO EC20, Fluo-4 Ca2+ flux; stronger effect = higher value | 310,000 compounds, 0.42% hits | B-score at 10 µM;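 active means B-score of calcium response area above 5 SD of library B-scores, with initial fluorescence ratio within 5 SD of library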;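 further: B-score of integrated fluorescence ratio over time as area under calcium response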
* hit, by the source's call; i = inactive; nt = not tested or not shown.

SMILES	TRPC4 agonist	TRPC6 activator	FID counter	TRPC4 inh	TRPC6 inh	TRPC4 PAM
Cc1ccc(Sc2cc(C(=O)NCCN(C)C)c3ccccc3n2)cc1	203*	i	20.4	i	i	i
CCCCOc1ccc(C(=O)NCC(=O)NCC(c2ccc(OC)cc2)N2CCCC2)cc1 (configuration not stated)	i	i	nt	i	i	14*
COc1ccc(NC(=O)c2ccc(Br)c(S(=O)(=O)N3CCOCC3)c2)cc1	i	i	-16.7	i	i	i
CCN1CCN(c2ccc(S(=O)(=O)N3CCOCC3)cc2NC(=O)c2ccc(Cl)cc2Cl)CC1	i	i	nt	i	i	i
C#CCOCCOCCOCCNc1nc(N2CCN(C(=O)[C@H](CCCCN)n3cc([C@@H](N)C(C)CC)nn3)CC2)nc(N2CCN(C(=O)[C@H](Cc3ccc(O)cc3)n3cc([C@@H](N)CC(C)C)nn3)CC2)n1 (some centres not stated)	i	i	49.1*	i	i	i
CCN(CC)CCNC(=O)c1ccc2c(c1NCCO)C(=O)c1ccccc1C2=O	i	i	41.7*	i	i	i
CCc1nc(NCCc2ccccn2)c2nnn(Cc3ccccc3F)c2n1	186*	i	-22.5	i	i	i
COc1ccc(C(=O)c2c(C)c3ccccc3n2CC(O)CNC(C)C)cc1 (configuration not stated)	i	i	37.5*	i	i	i
CCC(=O)N1CCc2cc(Br)cc(S(=O)(=O)N3CCCCC3CC)c21 (configuration not stated)	i	i	-15.2	i	i	i
C#CCOCCOCCOCCNc1nc(N2CCN(C(=O)[C@H](CCCCN)n3cc([C@@H](N)CC(C)C)nn3)CC2)nc(N2CCN(C(=O)[C@H](Cc3ccc(O)cc3)n3cc([C@@H](N)CC(C)C)nn3)CC2)n1	i	i	44.2*	i	i	i
COCCSc1ccccc1C(=O)N1CCC(Cc2ccccc2)CC1	44*	i	-36.6	-7*	i	i
COc1cc2c(ccc3cc(OC)c(OC)c(O)c32)cc1O	i	i	nt	i	i	i
COC(=O)c1cc(NC(=O)/C=C/c2ccccc2)ccc1O	i	i	-2.3	i	i	i
COc1ccc(N2CCN(c3cc(C)c4cccc(C)c4n3)CC2)cc1	i	i	1.6	i	i	i
CCCCN(C)CCCNC(=O)C1CCC(CNS(=O)(=O)c2c(C)cc(C)cc2C)CC1 (configuration not stated)	i	i	15.4	i	i	12*
Cc1oc2c(c1C(=O)c1ccccc1)C(=O)C(=O)c1ccccc1-2	i	i	-3.7	-6*	i	i
S=c1[nH]nc(COc2ccc(Cl)cc2Cl)n1-c1ccccc1	54*	i	-30.0	i	i	i
CCCN(CCC)C(=O)Cc1coc2ccc3ccccc3c12	i	i	-27.9	i	i	10*
CC(C)CN(C(=O)CC1CCCC1)c1c(N)n(Cc2ccccc2)c(=O)[nH]c1=O	i	i	nt	i	i	i
CN(CC(=O)Nc1ccc(Cl)cc1)C(=O)CCc1ccccc1	i	i	-14.1	i	i	i
CCN(Cc1ccccc1)S(=O)(=O)c1ccc(C(=O)N(CCCN(C)C)c2nc3c(F)cccc3s2)cc1	112*	i	15.3	i	i	i
CN(C)C(CNC(=O)CSc1nnc(-c2ccco2)o1)c1ccccc1 (configuration not stated)	64*	i	-4.0	i	i	i
NS(=O)(=O)c1ccc(OC(=O)CNC(=O)OCc2ccccc2)cc1	i	i	nt	i	i	i
C/C=C(/C)C(=O)O[C@@H]1c2cc(OC)c(OC)c(OC)c2-c2c(cc3c(c2OC)OCO3)C[C@H](C)[C@]1(C)O	i	i	nt	nt	i	16*
Cc1ccc(C(=O)c2sc3c(c2N)c(=O)[nH]c(=O)n3CCc2ccccc2)cc1	i	i	-2.4	i	i	i
SMILES	TRPC4 agonist	TRPC6 activator	FID counter	TRPC4 inh	TRPC6 inh	TRPC4 PAM
Cc1cc(Cl)cc2c1NC(=O)[C@]21[C@@H]2C(=O)N(Cc3ccccc3)C(=O)[C@@H]2[C@@H]2CCCN21	50*	i	-32.0	i	i	i
CCCN1C(=O)/C(=C/c2ccc(N3CCOCC3)cc2)NC1=S	i	i	-12.1	i	i	i
CCCOc1ccc(N/C=C/C(=O)c2cc(OC)c(OC)c(OC)c2)cc1	i	i	-22.5	i	i	i
COc1ccc(-c2cc(C(=O)N3CC(C)CC(C)C3)c3ccccc3n2)cc1 (configuration not stated)	i	i	nt	i	i	18*
CCC1Sc2ccc(S(=O)(=O)N3CCN(c4ccccc4)CC3)cc2NC1=O (configuration not stated)	i	i	-35.3	i	i	i
Cc1nc(OCC(C)C)c2sc3nc4c(cc3c2n1)COC(C)(C)C4	i	i	-11.4	i	i	i
COc1ccc(CNCc2cn(-c3cccc(F)c3)nc2-c2ccc(C)o2)cc1	103*	i	-7.9	i	i	i
CCCC(C(=O)Nc1cc(S(=O)(=O)N2CCOCC2)ccc1OC)c1ccccc1 (configuration not stated)	i	i	-34.0	i	i	i
O=C(/C=C/NNC(=O)c1ccc(Br)cc1)c1ccccc1	i	i	-7.9	i	i	i
Cc1ccc(Sc2cc(C(=O)NCCCN(C)C)c3ccccc3n2)cc1	i	i	22.8	i	i	i
Cc1nc(C)n(C(C)CNC(=O)c2ccco2)n1 (configuration not stated)	i	i	2.9	i	i	i
C=CCn1cnc2scc(-c3ccc(CC)cc3)c2c1=O	i	i	-17.6	-6*	i	i
Cc1c(Cl)cccc1NC(=S)NCCc1ccccn1	60*	i	-6.3	i	i	i
CN(C)S(=O)(=O)c1ccc(C(=O)Nc2nnc(-c3cccs3)o2)cc1	i	i	-29.1	i	i	i
Cc1nnc2n(-c3ccccc3)c(=O)c3c4c(sc3n12)CCCC4	i	i	-26.5	i	i	i
